Data set [1] concerns the target T1, Poly [ADP-ribose] polymerase 1 (Homo sapiens, UniProt P09874). Particulars: dose 10.0 nM.
Data set [2] deals with T2, Phosphatidylinositol 4,5-bisphosphate 3-kinase catalytic subunit alpha isoform (Homo sapiens, UniProt P42336). In words: Inhibition of PI3Kalpha (unknown origin) at 100 nM relative to control.
Data set [3] relates to MDA-MB-468. In words: Inhibition of PARP1/PI3Kalpha in human MDA-MB-468 cells assessed as down regulation of BRCA2 mRNA expression at 1 uM by RT-PCR analysis.
Data set [4] relates to MDA-MB-468. In words: Antitumor activity against human MDA-MB-468 cells xenografted in BALB/c mouse assessed as tumor growth inhibition at 27.5 mg/kg, ip administered every two days for 34 days relative to control. Particulars: MDA-MB-468, ip, 816 h, read-out: TGI. In general terms: A xenograft is tissue or cells of one species grown in another, often human tumour cells in immunodeficient mice.

For data set [5], the system named is MDA-MB-468. In words: Induction of apoptosis in human MDA-MB-468 cells assessed as late apoptotic cells at 1 uM measured after 72 hrs by Annexin V-FITC/propidium iodide staining based flow cytometry (reference value: 0.78%). The data set is classed as functional.
The test system of data set [6] is MDA-MB-468. In words: Induction of apoptosis in human MDA-MB-468 cells assessed as early apoptotic cells at 1 uM measured after 72 hrs by Annexin V-FITC/propidium iodide staining based flow cytometry (reference value: 3.88%). Format: functional.
Data set [7] deals with MDA-MB-468. In words: Inhibition of PARP1/PI3Kalpha in human MDA-MB-468 cells assessed as down regulation of BRCA1 mRNA expression at 1 uM by RT-PCR analysis.
For data set [8], the system named is MDA-MB-468. In words: Induction of apoptosis in human MDA-MB-468 cells assessed as viable cells at 1 uM measured after 72 hrs by Annexin V-FITC/propidium iodide staining based flow cytometry (reference value: 95.2%). Format: functional. Particulars: read-out: Activity. A general note: In flow cytometry, cells or beads pass a laser one at a time.
Data set [9] concerns MDA-MB-468. In words: Induction of apoptosis in human MDA-MB-468 cells assessed as necrotic cells at 1 uM measured after 72 hrs by Annexin V-FITC/propidium iodide staining based flow cytometry (reference value: 0.13%). The data set is classed as functional.
The target in data set [10] is T1, Poly [ADP-ribose] polymerase 1. In words: Inhibition of PARP1 (unknown origin). The method in brief:
(§1)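 PARP-1 and PI3Kα enzyme inhibition. IC50 taken from dose-response curves and given as mean ± SD of three independent experiments.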

Data set [11] has as its target T2, Phosphatidylinositol 4,5-bisphosphate 3-kinase catalytic subunit alpha isoform. In words: Inhibition of PI3Kalpha (unknown origin). Summed up: as §1
Data set [12] can be described thus: Solubility of compound at pH 7. The following applies: buffer. The data set is classed as physicochemical.
In data set [13] the test system is MDA-MB-468. In words: Antiproliferative activity against human MDA-MB-468 cells measured after 7 days by Celltiter-glo assay. The following applies: MDA-MB-468, 168 h. Format: functional, cell-based. The method in brief:
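MDA-MB-468 cells grown in RPMI1640 with 10% FBS at 37 °C, 5% CO2. Seeded the day before dosing, grown 12 h, then exposed to a range of concentrations for 7 days. Viability read by CellTiter-Glo luminescence after 10 min at room temperature. Inhibition % = (1 − (RLU cpd − blank)/(RLU DMSO − blank)) × 100. IC50 from nonlinear regression of normalized dose-response.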
For orientation: ATP-based viability assays read luminescence as a measure of living cells.

Data set [14] is described as follows: Solubility of compound. The data set is classed as physicochemical.
In data set [15] the test system is MDA-MB-468. In words: Induction of apoptosis in human MDA-MB-468 cells assessed as viable cells at 2 uM measured after 72 hrs by Annexin V-FITC/propidium iodide staining based flow cytometry (reference value: 95.2%). The data set is classed as functional. The following applies: read-out: Activity.
Data set [16] relates to MDA-MB-468. In words: Antitumor activity against human MDA-MB-468 cells xenografted in BALB/c mouse assessed as tumor growth inhibition at 50 mg/kg, ip administered every two days for 34 days relative to control. Particulars: MDA-MB-468, ip, 816 h, read-out: TGI.
Data set [17] relates to MDA-MB-468. In words: Induction of apoptosis in human MDA-MB-468 cells assessed as early apoptotic cells at 2 uM measured after 72 hrs by Annexin V-FITC/propidium iodide staining based flow cytometry (reference value: 3.88%). Format: functional.
In data set [18] the test system is MDA-MB-468. In words: Inhibition of PARP1/PI3Kalpha in human MDA-MB-468 cells assessed as down regulation of BRCA1 mRNA expression at 2 uM by RT-PCR analysis.
For data set [19], the system named is MDA-MB-468. In words: Inhibition of PARP1/PI3Kalpha in human MDA-MB-468 cells assessed as down regulation of BRCA2 mRNA expression at 2 uM by RT-PCR analysis.
The subject of data set [20] is MDA-MB-468. In words: Induction of apoptosis in human MDA-MB-468 cells assessed as necrotic cells at 2 uM measured after 72 hrs by Annexin V-FITC/propidium iodide staining based flow cytometry (reference value: 0.13%). Format: functional.

Calls of active or inactive are those of the source. No cut-off for these calls is given here.

T1 sequence (P09874 whole entry, canonical isoform): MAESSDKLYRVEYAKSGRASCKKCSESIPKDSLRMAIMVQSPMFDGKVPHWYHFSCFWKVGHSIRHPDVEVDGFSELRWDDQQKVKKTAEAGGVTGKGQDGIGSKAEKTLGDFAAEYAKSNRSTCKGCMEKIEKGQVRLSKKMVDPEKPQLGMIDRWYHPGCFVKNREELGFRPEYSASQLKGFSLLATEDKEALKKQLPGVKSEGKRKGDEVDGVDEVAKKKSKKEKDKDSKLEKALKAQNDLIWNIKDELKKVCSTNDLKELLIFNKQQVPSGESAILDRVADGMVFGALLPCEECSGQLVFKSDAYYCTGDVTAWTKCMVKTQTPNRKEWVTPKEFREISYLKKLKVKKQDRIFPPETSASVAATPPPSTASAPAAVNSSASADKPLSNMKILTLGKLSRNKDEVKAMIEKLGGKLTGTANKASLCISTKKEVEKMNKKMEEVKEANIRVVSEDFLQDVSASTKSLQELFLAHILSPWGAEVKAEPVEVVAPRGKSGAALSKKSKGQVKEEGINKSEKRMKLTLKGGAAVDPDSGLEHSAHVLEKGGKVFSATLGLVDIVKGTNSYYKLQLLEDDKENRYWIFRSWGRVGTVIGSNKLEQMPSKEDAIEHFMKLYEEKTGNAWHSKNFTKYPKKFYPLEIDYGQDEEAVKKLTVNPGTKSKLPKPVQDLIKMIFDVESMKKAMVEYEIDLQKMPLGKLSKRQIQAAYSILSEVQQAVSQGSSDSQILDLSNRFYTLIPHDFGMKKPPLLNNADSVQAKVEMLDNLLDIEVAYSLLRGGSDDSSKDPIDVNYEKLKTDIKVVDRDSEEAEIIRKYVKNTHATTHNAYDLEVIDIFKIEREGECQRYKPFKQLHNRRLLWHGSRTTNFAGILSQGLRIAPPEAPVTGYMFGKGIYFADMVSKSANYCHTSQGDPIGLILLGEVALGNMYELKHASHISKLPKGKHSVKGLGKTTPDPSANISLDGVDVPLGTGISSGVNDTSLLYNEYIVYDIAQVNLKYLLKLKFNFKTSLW
T2 sequence (P42336 whole entry, canonical isoform): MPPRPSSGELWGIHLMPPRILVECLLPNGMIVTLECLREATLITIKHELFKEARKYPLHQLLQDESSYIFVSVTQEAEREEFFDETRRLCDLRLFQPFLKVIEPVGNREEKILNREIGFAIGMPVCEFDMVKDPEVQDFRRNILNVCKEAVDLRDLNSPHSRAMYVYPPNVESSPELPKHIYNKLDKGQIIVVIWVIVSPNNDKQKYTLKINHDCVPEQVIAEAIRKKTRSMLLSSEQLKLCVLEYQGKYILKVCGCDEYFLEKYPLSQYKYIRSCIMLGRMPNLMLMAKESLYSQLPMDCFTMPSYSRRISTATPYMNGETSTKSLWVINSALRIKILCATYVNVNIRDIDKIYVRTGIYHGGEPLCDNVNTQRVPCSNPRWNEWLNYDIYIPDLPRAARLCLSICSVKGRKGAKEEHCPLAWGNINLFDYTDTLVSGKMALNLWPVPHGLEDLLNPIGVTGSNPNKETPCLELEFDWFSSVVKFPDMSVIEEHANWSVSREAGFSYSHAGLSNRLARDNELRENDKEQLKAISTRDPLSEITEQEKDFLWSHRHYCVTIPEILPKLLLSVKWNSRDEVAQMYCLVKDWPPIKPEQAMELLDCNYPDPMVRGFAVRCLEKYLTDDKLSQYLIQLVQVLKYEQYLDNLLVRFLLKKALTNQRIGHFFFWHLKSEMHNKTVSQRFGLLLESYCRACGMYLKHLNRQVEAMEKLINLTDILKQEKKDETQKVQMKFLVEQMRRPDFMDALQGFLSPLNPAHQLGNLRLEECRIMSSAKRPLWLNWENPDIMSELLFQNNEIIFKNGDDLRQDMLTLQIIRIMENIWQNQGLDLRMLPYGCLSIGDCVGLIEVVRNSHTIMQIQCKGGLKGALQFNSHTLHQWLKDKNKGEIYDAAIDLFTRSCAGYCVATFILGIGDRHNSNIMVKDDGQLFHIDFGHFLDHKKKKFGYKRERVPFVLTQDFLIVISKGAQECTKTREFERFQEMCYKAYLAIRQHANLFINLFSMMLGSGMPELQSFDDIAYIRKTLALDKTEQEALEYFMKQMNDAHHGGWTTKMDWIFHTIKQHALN

As a reminder, the inhibition is the change of the read-out against control, counted positive when it falls. For the molecule `NC(=O)c1cccc2cc(C(=O)N3CCN(c4nc(N5CCOCC5)nc(-n5c(C(F)F)nc6ccccc65)n4)CC3)oc12`, the inhibition in data set [1] was 36%; in data set [2], 29%.
`Nc1cc(C(F)(F)F)c(-c2cc(N3CCOCC3)nc(N3CCOCC3)n2)cn1` [BUPARLISIB]: the inhibition result in data set [3] and in data set [7] was “Active” throughout. Besides, in data set [4], the inhibition in vivo at 27.5 mg/kg is 33.4%. In addition, the results for the Activity in [5], in data set [6] and in [9] were 1.82%, 6.13% and 0.16%, respectively. For the same molecule, the viability at 1 µM in [8] was 91.9%. For the same molecule, the inhibition in data set [2] came out at 82%.
Turning to `NC(=O)c1cccc2cc(C(=O)N3CCN(c4nc(-c5cnc(NC(=O)CN6CCOCC6)cc5C(F)(F)F)nc(N5CCOCC5)n4)CC3)oc12`, the inhibition entry in [3] and in data set [7] was “Active” throughout.
In the case of `NC(=O)c1cccc2cc(C(=O)N3CCN(c4nc(-c5ccc(N)c(F)c5)nc(N5CCOCC5)n4)CC3)oc12`, the inhibition amounted to 51% in data set [1] and 5% in [2].
The corresponding values for `NC(=O)c1cccc2cc(C(=O)N3CCN(c4nc(-c5cnc(N)cc5C(F)(F)F)nc(N5CCOCC5)n4)CC3)oc12` [listing 1 of 2 here] are 60% and 77%.
The corresponding values for `NC(=O)c1cccc2cc(C(=O)N3CCN(c4nc(-c5ccc6[nH]ccc6c5)nc(N5CCOCC5)n4)CC3)oc12` are 62% and 8%.
In the case of `NC(=O)c1cccc2cc(C(=O)N3CCN(c4cc(-c5cnc(N)cc5C(F)(F)F)nc(N5CCOCC5)n4)CC3)oc12`, the inhibition in [1] stood at 51%; in [2], 80%.
The corresponding values for `NC(=O)c1cccc2cc(C(=O)N3CCN(c4cc(-c5cnc(N)nc5)nc(N5CCOCC5)n4)CC3)oc12` are 85% and 60%.
What is called IC50 is the midpoint of a concentration-inhibition curve. High values mean lower potency, low ones higher potency. For `NC(=O)c1cccc2cc(C(=O)N3CCN(c4nc(-c5ccc(N)nc5)nc(N5CCOCC5)n4)CC3)oc12`, the inhibition amounted to 61% in [1] and 79% in data set [2]. Moreover, the IC50 in [10] stood at 10.8 nM; in data set [11], 119 nM.
With `NC(=O)c1cccc2cc(C(=O)N3CCN(c4cc(-n5c(C(F)F)nc6ccccc65)nc(N5CCOCC5)n4)CC3)oc12`, the inhibition stood at 38% in data set [1] and 26% in [2].
For orientation: solubility means the concentration that dissolves in the medium under given conditions. Molecule `Cl.NC(=O)c1cccc2cc(C(=O)N3CCN(c4nc(-c5cnc(NC(=O)CN6CCOCC6)cc5C(F)(F)F)nc(N5CCOCC5)n4)CC3)oc12` showed a solubility in data set [12] of more than 10000 µg/mL.
Regarding `NC(=O)c1cccc2cc(C(=O)N3CCN(c4nc(-c5cnc(N)cc5C(F)(F)F)nc(N5CCOCC5)n4)CC3)oc12` [listing 2 of 2 here], the figures for the IC50 in data set [10], in [11] and in data set [13] were 7.3 nM, 39.6 nM and 4060 nM, respectively.
As for `NC(=O)c1cccc2cc(C(=O)N3CCN(c4nc(-c5cnc(N)nc5)nc(N5CCOCC5)n4)CC3)oc12`, the solubility result in data set [14] is given as “Insoluble”. The inhibition in data set [1] was determined as 70%; in data set [2], 86%. The results for the IC50 in [10] and in data set [11] were 5.8 nM and 6.3 nM, respectively.
Consider `O=C(c1cc(Cc2n[nH]c(=O)c3ccccc23)ccc1F)N1CCN(C(=O)C2CC2)CC1` [OLAPARIB], for which the viability at 2 µM in [15] came out at 91.5%. Also, the inhibition in vivo at 50 mg/kg in data set [16] was 28.5%. For the same molecule, the Activity was determined as 6.6% in [17] and 0.16% in data set [20]. Further, the inhibition result in data set [18] and in data set [19] was “Active” in each case.
`Cl.NC(=O)c1cccc2cc(C(=O)N3CCN(c4nc(-c5cnc(N)cc5C(F)(F)F)nc(N5CCOCC5)n4)CC3)oc12` yielded a solubility in [12] of less than 100 µg/mL.

These data come from ChEMBL document CHEMBL4732120, “Discovery of novel PARP/PI3K dual inhibitors with high efficiency against BRCA-proficient triple negative breast cancer” (Eur J Med Chem, 2021).
